Hits are enriched below; roughly 2.9% of the tested compounds scored in any of these assays.
OX1R antag-1 – human HCRTR1 antagonism. O43613. AID 434989. hit rate 0.43% among 330,000. CHO/OX1R cells, Fluo-8 calcium fluorescence, orexin A. inhibition, % at 5 µM;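 active = inhibition above its plate's threshold, mean inhibition of all tested compounds on the plate plus 3 SD, cut at about 37% in these data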;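 also: 0% = orexin A challenge wells and 100% = SB-334867-A antagonist wells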
Target sequence (O43613 whole entry, looked up): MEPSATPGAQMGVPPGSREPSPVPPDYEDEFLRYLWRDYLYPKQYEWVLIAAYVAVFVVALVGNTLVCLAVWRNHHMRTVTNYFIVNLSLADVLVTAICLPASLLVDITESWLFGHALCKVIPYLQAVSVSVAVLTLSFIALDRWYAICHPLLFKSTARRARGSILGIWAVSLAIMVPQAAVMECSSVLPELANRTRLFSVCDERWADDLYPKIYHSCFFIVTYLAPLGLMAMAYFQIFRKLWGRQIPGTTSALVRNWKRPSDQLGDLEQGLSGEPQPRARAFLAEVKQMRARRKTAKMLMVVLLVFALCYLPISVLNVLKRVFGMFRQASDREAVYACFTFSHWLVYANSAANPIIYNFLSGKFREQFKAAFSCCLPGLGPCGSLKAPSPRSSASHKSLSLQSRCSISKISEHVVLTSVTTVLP
OX1R antag-2 – antagonists of human orexin 1 receptor (OX1R); OX1R-expressing cells, FRET antagonist read-out; inhibition, % at 6.6 µM; hit rate 1.8% among 330,000; in the data active = inhibition mostly above about 38%, no sharp cut-off; inactive = mostly below about 40%;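 also: 0% = agonist challenge alone and 100% = reference antagonist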
M1 ag parental – nonselective activator or artifact in parental CHO-K1 cells; Fluo-8 calcium fluorescence; scaled to maximal ATP response, vehicle zero; activation, % at 3 µM; hit rate 0.48% among 360,000; AID 602248; in the data active = activation above about 15%;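 also: untransfected CHO-K1 host cells lacking M1 receptor as counterscreen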
CHO parental Ca – signal in parental CHO cells, OX1R antagonist counter-screen. parental CHO-K1, ATP-induced calcium, Fluo-8 fluorescence. inhibition, % at 5.6 µM. hit rate 0.63% among 330,000;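 active = inhibition above that plate's mean sample inhibition plus 3 SD, cut at about 26% in these data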;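 also: 0% = ATP-challenged DMSO wells and 100% = DMSO wells without ATP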
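Material: parental CHO cells / Compound: single nominal dose of 5.6 µM per compound / Signal: Fluo-8 fluorescence / Replicates: singlicate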
CHO-K1 Ca PAM – M1 PAM counterscreen hit in parental CHO-K1 cells | ATP EC20, Fluo-8 calcium fluorescence; 0% at ATP EC20, 100% at ATP max | AID 602247 | activation, % at 3 µM | hit rate 0.02% among 360,000;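 active = activation above the run cutoff, the mean activation of all test compounds plus 3 SD, cut at about 40% in these data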;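 also: peak over basal fluorescence ratio in a 140 s read after ATP addition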
CHO-K1 Ca antag – M1 antagonist counterscreen hit in parental CHO-K1 cells; hit rate 0.6% among 360,000; inhibition, % at 3 µM; ATP-induced calcium, Fluo-8 fluorescence;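 active = inhibition above a per-plate cutoff, the plate's mean sample inhibition plus 3 SD, cut at about 24% in these data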;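 also: 0% = DMSO plus EC80 ATP and 100% = DMSO alone without ATP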
OX1R Ca confirm – OX1R (human) antagonism, confirmed | inhibition, % at 5 µM | shares compounds with OX1R antag-1 | CHO/OX1R cells, orexin A calcium Fluo-8 fluorescence | hit rate 38% among 1,100 | AID 492963; in the data active = inhibition above about 29%;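 also: 0% = agonist challenge alone and 100% = reference antagonist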
CHO Ca counter – signal in parental CHO cells, OX1R antagonist counter-screen; AID 492965; inhibition, % at 5.6 µM; hit rate 9.3% among 1,100; parental CHO-K1, ATP-induced calcium, Fluo-8 fluorescence; shares compounds with OX1R antag-1;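 active = inhibition above a per-plate limit, the mean inhibition of that plate's test compounds plus 3 SD, cut at about 25% in these data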;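 also: 0% = ATP challenge with DMSO and 100% = DMSO without ATP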
OX1R HTRF confirm – OX1R (human) antagonism, HTRF confirmed; shares compounds with OX1R antag-2; hit rate 49% among 1,800; OX1R-expressing cells, HTRF antagonist assay; inhibition, % at 6.6 µM; in the data active = inhibition above about 55%;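 also: CHO cells expressing OX1R stimulated with orexin A at about EC80; 0% = agonist challenge alone and 100% = reference antagonist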
CHO-K1 HTRF – counter-screen for OX1R antagonists: effect in parental CHO-K1 cells | shares compounds with OX1R antag-2 | HTRF counterscreen | inhibition, % at 6.6 µM | hit rate 48% among 1,800; in the data active = inhibition above about 17%;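 also: 0% = agonist challenge with vehicle and 100% = vehicle alone without agonist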
Numbers without * were called inactive; / = no result shown.

SMILES	OX1R antag-1	OX1R antag-2	M1 ag parental	CHO parental Ca	CHO-K1 Ca PAM	CHO-K1 Ca antag	OX1R Ca confirm	CHO Ca counter	OX1R HTRF confirm	CHO-K1 HTRF
Cc1noc(C)c1S(=O)(=O)N1CCN(c2ccc(Cl)cc2)CC1	-8	3	1	-8	13	-12	/	/	/	/
O=C(NC(Nc1ncc(S(=O)(=O)c2ccc([N+](=O)[O-])cc2)s1)(C(F)(F)F)C(F)(F)F)c1ccc(Cl)cc1	38	120*	9	23	9	11	30*	65*	58*	36*
O=C(Nc1cccc(Cl)c1)Nc1ccc2c(c1)OCO2	32	69	9	15	3	21	9	6	/	/
N=C1/C(=C/c2cccn2Cc2ccc(F)cc2)C(=O)N=C2SC=CN12	-26	18	2	-11	3	-8	/	/	/	/
CCn1c(SCC(=O)Nc2ccc3c(c2)c2ccccc2n3CC)nnc1-c1cnccn1	91*	89*	1	-17	13	-27	68*	-15	92*	9
CCn1c2ccc(F)cc2c2nc3ccccc3nc21	34	95	0	-17	8	-11	27	-4	/	/
COc1ccc(OC)c(NC(=O)c2cc3ccccc3o2)c1	41*	85*	0	-7	-4	10	0	-7	52	12
O=C(CN1CCN(S(=O)(=O)c2ccc(F)cc2)CC1)N1CCOCC1	-14	9	0	0	-14	3	/	/	/	/
Cc1cccc(OCCC(=O)N(C)CC(=O)Nc2cccc3ccccc23)c1	-19	31	1	-11	-9	17	/	/	/	/
CCOC(=O)c1c(C)c(/C=N/Nc2ccccc2)n(C)c1C	/	/	1	/	9	-11	/	/	/	/
Cc1ncsc1CCOC(=O)c1ccc(N2CCOCC2)c([N+](=O)[O-])c1	34	53	3	18	5	-9	13	21	/	/
CCN(CC)C(=O)CSc1nc2c(sc(=S)n2-c2ccccc2OC)c(=O)n1-c1ccccc1	31	76*	-1	-36	8	13	38*	-8	69*	1
NC(=O)c1c(NC(=O)c2cnccn2)sc2c1CCCC2	-23	14	-1	-4	-11	15	/	/	/	/
CCc1nnc(SCC(=O)Nc2nccs2)n1CC	-3	9	0	-2	-4	8	/	/	/	/
CCn1c2ccccc2c2cc(NC(=O)c3cccc(OC)c3)ccc21	97*	104*	0	-8	5	-13	97*	-12	103*	14
CC(NC(=O)c1cc(S(=O)(=O)N(C)C)ccc1N1CCCC1)C1CC2CCC1C2 (stereo not drawn)	-23	38	1	-17	19	-13	/	/	/	/
CCOC(=O)c1ccc(Nc2cnc3ccccc3n2)cc1	46*	62*	1	-7	5	-11	23	-5	50	0
Cc1ccc([C@@H]2CC=C(C(=O)O)[C@H](c3cccc(F)c3)N2S(=O)(=O)c2ccccc2C)cc1	50*	71*	0	-14	0	-3	26	-3	86*	4
O=C(CSc1ccc(-c2ccccc2)nn1)c1cccs1	50*	102*	0	-7	-22	10	99*	-4	90*	-4
OCCn1c(SCCOc2ccccc2F)nc2ccccc21	52*	105*	4	-17	21	-14	11	-7	50	-5
Cc1cccc(NC(=O)[C@@H]2CCCN2S(=O)(=O)c2ccc(Cl)cc2)c1	74*	91*	-1	-22	22	-19	55*	-27	89*	4
O=C(CSc1nnc(Cn2nnc3ccccc32)o1)N(Cc1ccc(F)cc1)c1ccccc1	79*	78*	11	10	9	25*	51*	61*	70*	3
O=C(Nc1ccc2nn(-c3ccccc3)nc2c1)c1cccs1	33	83*	2	1	-5	6	26	-2	55*	-1
CC(=O)Nc1ccc(NC(=O)Nc2ccc3c(c2)N(C)C(=O)CS3)cc1	-11	14	0	0	17	-12	/	/	/	/
O=C(CSc1ncccn1)NC(=O)NC1CCCC1	/	/	1	/	15	-16	/	/	/	/
SMILES	OX1R antag-1	OX1R antag-2	M1 ag parental	CHO parental Ca	CHO-K1 Ca PAM	CHO-K1 Ca antag	OX1R Ca confirm	CHO Ca counter	OX1R HTRF confirm	CHO-K1 HTRF
C=CCn1c(NCCc2ccccc2)nc2c1c(=O)n(C)c(=O)n2C	31	16	6	12	6	12	10	13	/	/
Cc1cccc(-c2cc3nc(-c4ccccc4)cc(N4CCC5(CC4)OCCO5)n3n2)c1	47*	64*	0	-25	-4	6	25	-7	70*	5
COC(=O)c1ccccc1NC(=O)CSc1nc(O)cc(=O)n1C1CCCC1	31	78*	0	-8	15	-2	50*	-13	88*	4
COCCCNC(=O)CCC(=O)NNc1nc2ccccc2c2nc(-c3ccccc3)nn12	33	95*	2	-26	16	-13	29*	-13	82*	-1
CCn1c(C)c(C)c2cc(C(=O)Nc3cccc(Cl)c3)ccc21	40	121*	0	28	-2	-5	-6	-11	85*	9
COc1ccccc1N(CC(=O)NCCC1=CCCCC1)S(=O)(=O)c1ccccc1	63*	85*	-1	-34	13	-6	45*	-20	87*	0
Cc1ccc(C(=O)NCCC(=O)NCc2ccco2)cc1	8	18	0	-2	-2	-1	/	/	/	/
CNc1cncc(-c2cccc(C(=O)NC3CC3)c2)n1	/	/	0	/	-4	-2	/	/	/	/
CN1CCN(c2cc(N3CCN(C(=O)c4ccco4)CC3)c3c4c(onc24)-c2ccccc2C3=O)CC1	-33	38	1	-11	21	-12	/	/	/	/
Cc1ccc(C(=O)N/N=C/c2ccc([N+](=O)[O-])s2)cc1	-3	55	0	6	-4	12	/	/	/	/

Screening results as filed in PubChem.
